Structures can show the parent of a compound that is named as a salt.
System: Nrf2 activation in KeratinoSens cells
Experiment: KeratinoSens reporter gene assay
Format: cell-based
Settings: 6 h
Summary of the method: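 KeratinoSens ARE-luciferase cells (passage ≤22) plated at 1.0 × 10^4 per well in triplicate; after 24 h switched to DMEM with 1% FBS, no geneticin. Wortmannin 500 nM added 1 h before test compound at 250 μM; DMF 50 μM as positive control; DMSO ≤0.1%. After 6 h, Alamar Blue (4 h, 37°C), then luciferase read as fold over DMSO. Three independent experiments in triplicate.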

SMILES: COC(=O)/C=C/C(=O)OC [DMF, Dimethyl fumarate]
- Nrf2 activation (luciferase induction) (Iso 250 μM, DMF 50 μM): induced Nrf2 activation

SMILES: COC[C@H]1OC(=O)c2coc3c2[C@@]1(C)C1=C(C3=O)[C@@H]2CCC(=O)[C@@]2(C)C[C@H]1OC(C)=O [Wortmannin]
- effect on Iso-induced Nrf2 activation (Wortmannin 500 nM added 1 h before Iso 250 μM): partially inhibited

Source: PMC13435124 (The FASEB Journal, 2026)
